Assay outcomes as filed in PubChem BioAssay.
CRFBP-R2 agonist = agonists of human CRF-binding protein/CRF-R2 receptor complex | HEK293 CRF-R2/CRF-BP, calcium dye fluorescence (FLIPR); percent of saturating CRF peptide response | activation, % at 13.2 µM | 0.46% of 350,000 active | AID 588473;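 active means activation of at least 50%, plus an integration ratio under a set limit after plate pattern correction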
ANO1 block = inhibitors of mouse TMEM16A calcium-activated chloride channel | Q8BHY3 | HEK293 TMEM16A/YFP iodide influx fluorescence, ionomycin | normalized B-score (activity score, 25-100; higher = stronger inhibition) at 10 µM | 1.2% of 310,000 active;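 active means ratio plate-corrected score three or more library SD toward inhibition, starting fluorescence score within five deviations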;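 further: score derived from kinetic fluorescence span divided by baseline fluorescence per well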
Target sequence (Q8BHY3 whole entry, looked up): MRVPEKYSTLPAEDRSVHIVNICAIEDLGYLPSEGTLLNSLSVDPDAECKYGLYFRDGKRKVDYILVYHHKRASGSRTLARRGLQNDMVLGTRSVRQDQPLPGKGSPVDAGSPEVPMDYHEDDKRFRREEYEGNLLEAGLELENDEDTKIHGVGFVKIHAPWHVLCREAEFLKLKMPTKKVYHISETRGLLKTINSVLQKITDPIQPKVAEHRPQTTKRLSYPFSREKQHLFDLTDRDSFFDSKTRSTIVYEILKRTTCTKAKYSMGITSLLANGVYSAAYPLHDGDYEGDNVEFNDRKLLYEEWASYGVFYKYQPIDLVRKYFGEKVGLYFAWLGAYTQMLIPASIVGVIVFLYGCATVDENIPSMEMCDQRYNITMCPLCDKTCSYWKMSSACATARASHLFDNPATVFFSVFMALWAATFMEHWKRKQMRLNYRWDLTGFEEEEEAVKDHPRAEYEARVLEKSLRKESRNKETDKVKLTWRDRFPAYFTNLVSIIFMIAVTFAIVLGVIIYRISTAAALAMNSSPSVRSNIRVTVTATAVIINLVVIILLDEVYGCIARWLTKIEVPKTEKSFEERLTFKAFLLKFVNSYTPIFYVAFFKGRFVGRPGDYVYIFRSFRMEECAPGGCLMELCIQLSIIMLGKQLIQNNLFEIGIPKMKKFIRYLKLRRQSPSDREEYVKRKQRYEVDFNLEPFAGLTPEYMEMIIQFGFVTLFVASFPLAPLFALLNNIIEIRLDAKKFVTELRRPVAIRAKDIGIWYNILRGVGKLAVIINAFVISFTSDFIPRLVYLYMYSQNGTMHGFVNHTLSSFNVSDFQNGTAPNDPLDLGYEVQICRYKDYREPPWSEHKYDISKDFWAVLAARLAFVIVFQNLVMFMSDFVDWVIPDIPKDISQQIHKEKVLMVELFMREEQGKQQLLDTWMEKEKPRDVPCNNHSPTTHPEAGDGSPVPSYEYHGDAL
CRFBP-R2 block = antagonists of CRF-binding protein/CRF-R2 receptor complex. HEK293 CRF-R2/CRF-BP, CRF-induced calcium fluorescence. inhibition, % at 11.8 µM. 0.59% of 350,000 active;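 active means inhibition of the ligand-induced calcium signal above about 50% at the single tested concentration, limit read from the data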
TMEM16A act = mouse TMEM16A channel activation, primary screen. 0.3% of 340,000 active. B-score at 10 µM. HEK293 TMEM16A/YFP-H148Q/I152L, iodide quench fluorescence; stronger effect = lower value;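 active means fluorescence-ratio B-score plate-corrected deviation score at least 3 library SD below zero, with starting fluorescence score within 5 deviations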;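 further: channel opened by trigger with iodide after compound preincubation; score built on the fluorescence ratio of max minus min over baseline; more negative score means more quench and so TMEM16A activation or potentiation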
TAAR1 antagonist = antagonists of human TAAR1 | CHO RD-HGA16 TAAR1, Fluo-8 calcium fluorescence, antagonist | inhibition, % at 3 µM | 1.5% of 360,000 active | AID 624466;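 active means inhibition above a per-plate cutoff, the mean inhibition of test compounds on that plate plus 3 SD, cut at about 49% in these data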
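Test system: RD-HGA16 CHO cells with stable hTAAR1 and Gα16 / Probe or stimulus: EC80 β-phenethylamine stimulus / Times: seeding 17-24 h prior, 75-min 37 °C, 30-min RT dye loading / Detection: Fluo-8 calcium-sensitive fluorescence / Read-out basis: % inhibition scaled between DMSO and EC80 PEA controls / Repeats: singlicate, one well per test compound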
TAAR1 ag = human TAAR1 agonism; Q96RJ0; CHO RD-HGA16 TAAR1, Fluo-8 calcium fluorescence; vehicle wells 0%, saturating PEA agonist 100%; activation, % at 3 µM; 0.99% of 360,000 active; AID 624467;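 active means activation above the mean activation of all test compounds in the run plus 3 SD, cut at about 38% in these data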
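test system = CHO RD-HGA16 cells carrying human TAAR1 plus Gα16 | schedule = 17-24 h seeding, 75 min 37 °C dye, 30 min RT | compound dosing = 3 µM single concentration | control set = DMSO and PEA EC100 | replicates = n 1 | signal = Fluo-8 fluorescence, 5 s baseline then 140 s kinetic read | measure = percent activation vs PEA EC100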
A number is an active result; 0 = inactive; - = not tested or not shown; ! = not active in a repeat. Only some compounds are listed: those with a hit (about 3.9% of all), similar ones and a draw of the others.

SMILES | CRFBP-R2 agonist | ANO1 block | CRFBP-R2 block | TMEM16A act | TAAR1 antagonist | TAAR1 ag
O=C(NCCCN1CCOCC1)C(C(=O)NCCCN1CCOCC1)c1ncc(C(F)(F)F)cc1Cl | 0 | 0 | 0 | 0 | 0 | 0
COc1ccc(CCN2CC(C(=O)NCc3cccc(F)c3)CCC2=O)cc1 (configuration not stated) | 0 | - | 0 | - | 0 | 0
Cn1nnnc1SCc1ccc(C(=O)Nc2ccccc2F)cc1 | 0 | 0 | 0 | 0 | 0 | 0
CSCCC(NC(=O)CCNC(=O)c1ccccc1Cl)c1nc2ccccc2[nH]1 (configuration not stated) | 0 | - | 0 | 0 | 0 | 0
O=C(CNC(=O)C1COc2ccccc2O1)N/N=C\c1cccc(O)c1 (configuration not stated) | 0 | 0 | 0 | 0 | 0 | 0
O=[N+]([O-])c1cc(/C=N\O)ccc1Oc1ccc(F)cc1 | 0 | 0 | 78.9 | 0 | 0 | 0
CCCCc1ccc(N=N/C(C(=O)Nc2ccc(NC(C)=O)cc2OC)=C(/C)O)cc1 | 0 | 0 | 0 | 0 | 0 | 0
CCOC(=O)Cc1nn(Cc2nc(-c3ccc(C#N)cc3)cs2)c(=O)c2ccccc12 | 0 | 25 | 0 | 0 | 0 | 0
O=C(NN1CCOCC1)c1ccc(F)cc1 | 0 | 0 | 0 | 0 | 0 | 0
O=C(Nc1ccnn1C1CCN(Cc2ccc(CO)o2)CC1)c1ccccc1 | 0 | 0 | 0 | 0 | 0 | 0
C=CCc1c(C)nc(C)nc1N/N=C/c1ccccc1O | 0 | 25 | 0 | 0 | 0 | 0
C/C(=N\OCC(=O)NC12CC3CC(CC(C3)C1)C2)c1cc2ccccc2o1 | 0 | 0 | 0 | 0 | 0 | 0
CC(=O)c1c(C)[nH]c(C(=O)CSc2nc3ccccc3n2C)c1C | 0 | 0 | 0 | 0 | 55.0 | 0
O=C(Nc1ccc(S(=O)(=O)Nc2ccccc2)cc1)c1ccc(CN2CCOCC2)cc1 | 0 | 0 | 0 | 0 | 0 | 0
O=C(O)CN1C(=O)/C(=C\c2cn(CC(=O)N3CCOCC3)c3ccccc23)SC1=S | 69 | 0 | 0 | 0 | 0 | 0
O=C(CCCc1ccccc1)N1CCN(c2ccc([N+](=O)[O-])cc2)CC1 | 0 | 0 | 68 | 0 | 0 | 0
CCN(CC)c1ccc2cc(S(=O)(=O)c3ccc(C)cc3)c(=O)oc2c1 | 147 | 0 | 0 | 0 | 0 | 0
CCN(CC(=O)NCc1cccs1)C(=O)c1cc(S(=O)(=O)NCc2ccccc2)ccc1C | 0 | 0 | 0 | 0 | 0 | 0
CC1CCN(C(=O)c2cc(S(=O)(=O)N3CCOCC3)ccc2N2CCCC2)CC1 | 0 | - | 0 | 0 | 0 | 0
COc1cc(/C=C2\C(=O)N(CCC#N)N=C2C)ccc1OCC(=O)Nc1ccccc1 | 0 | 0 | 0 | 0 | 54.3 | 0
COc1ccc(C(=O)NCCc2ccc(F)cc2)cc1OC | 0 | 0 | 0 | 0 | 0 | 0
O=[N+]([O-])c1ccc2nc(-c3ccc(Cl)cc3)n(OCc3ccccc3)c2c1 | 0 | 0 | 0 | 0 | 0 | 38.5
Cc1ccccc1C(=O)N(Cc1nc2ccccc2c(=O)[nH]1)C1CCCC1 | 0 | 0 | 0 | 0 | 0 | 0
CCOc1ccc(S(=O)(=O)Nc2cnc3ccccc3c2)cc1 | 0 | 25 | 0 | 0 | 0 | 0
COc1cccc(NC(=O)C(C)Sc2nnc(C3CC3)n2C2CC2)c1 (configuration not stated) | 0 | - | 0 | -32 | 0 | 0
SMILES | CRFBP-R2 agonist | ANO1 block | CRFBP-R2 block | TMEM16A act | TAAR1 antagonist | TAAR1 ag
CN1CCN(CCCN2c3ccccc3Sc3ccc(Cl)cc32)CC1 | 0 | 25! | 0 | 0 | 0 | 0
CCOc1ccc2nc(/N=C/c3nc(-c4ccc(Br)cc4)oc3O)sc2c1 | 146.7 | 0 | 0 | 0 | 0 | 0
COc1ccc(-c2cccc(NS(=O)(=O)c3ccc([N+](=O)[O-])cc3)c2)nn1 | 0 | 0 | 0 | 0 | 0 | 0
CCOC(=O)c1[nH]c(C)c(C(=O)OCC)c1C | 0 | 0 | 0 | 0 | 0 | 0
COc1ccc(C(=O)Nn2c(SCC(=O)NC3CCCCC3)nc3ccccc3c2=O)cc1 | 0 | 0 | 75 | 0 | 0 | 0
CCCN1C=CC(=CC=C(C#N)C#N)C=C1 | 94 | 0 | 0 | -6.5 | 0 | 0
O=C1C=C(/C=C/C2C=CC=CC2)C[C@@H](c2ccc(Cl)cc2)C1 (some centres not stated) | 0 | - | 0 | -9.77 | 0 | 0
COc1cc(-c2nc3ccccc3nc2-c2ccc(O)c(OC)c2)ccc1O | 0 | 0 | 0 | 0 | 53 | 0
Cc1cc(C)nc(-n2nc(C)cc2NC(=O)CN2CCc3ccccc3C2)n1 | 0 | 0 | 0 | 0 | 0 | 43
COc1ccccc1-c1cc(NC=O)c2ncc(-c3ccc(F)cc3)n2c1 | - | - | - | - | 51 | 52
Cc1csc(NC(=O)Cc2ccc(Cl)cc2)n1 | 0 | 0 | 0 | 0 | 0 | 0
CN(CCc1ccccc1)C(=O)c1ccc(NC(=O)Cc2ccc(NC(=O)C3CCCN(C(=O)CCc4ccccc4)C3)cc2)cc1 (configuration not stated) | 0 | - | 0 | - | 0 | 0
CCOC(=O)C(NC(C)=O)(N1CCOCC1)C(F)(F)F (configuration not stated) | - | 0 | - | - | - | -
CC(C)(C)C1CCC(=NNC(=O)C(=O)NCc2ccco2)CC1 (configuration not stated) | 0 | 0 | 0 | 0 | 0 | 0
COC(=O)Cn1cc(/C=C/c2cc[n+](C)cc2)c2ccccc21 | 51.2 | 0 | 0 | 0 | 0 | 0
Cc1ccc(S(=O)(=O)N2C[C@H]3C(=O)C[C@@H]4C(=O)N(c5ccccc5)C(=O)[C@@H]4[C@@H]3C[C@H]2c2cccc(Cl)c2)cc1 | - | - | - | - | 60 | 0
O=C(COc1ccccc1)NNC(=S)NC(=O)c1ccc(Cl)cc1Cl | 69.0 | 25 | 0 | - | - | -
Oc1c(N=Nc2ccccn2)ccc2ccccc12 | 99.0 | 0 | 0 | 0 | 0 | 0
COc1ccccc1NC(=O)Nc1nc(CC(=O)NCc2cccnc2)cs1 | 0 | 0 | 0 | 0 | 0 | 0
CC(=O)Nc1ccc(S(=O)(=O)Oc2ccc3c(c2)C(C)=CC(C)(C)N3)cc1 | - | 25 | - | - | - | -
CCOC(=O)C1CCCN(C(=O)CCc2nnc(-c3ccc(C(C)=O)s3)o2)C1 (configuration not stated) | 0 | 0 | 0 | 0 | 0 | 0
COC(=O)C1=C(C)N(C)C(=NCc2ccc(C(F)(F)F)cc2)NC1c1ccccc1C(F)(F)F (configuration not stated) | - | - | - | - | 0 | 0
C[C@H]1CCC[C@@]2(O[C@H](CCO)C[C@@H](O)[C@@H]2O)O1 | 0 | 0 | 0 | 0 | 0 | 0
CC(Sc1nc(N)cc(=O)[nH]1)C(=O)Nc1ccc(N2CCOCC2)cc1 (configuration not stated) | 0 | - | 0 | - | 0 | 0
CNC(=S)NNC(=O)c1sc(-c2cc(C)on2)nc1C | 0 | 0 | 0 | 0 | 0 | 0
